*1 amine or outer side, *2 acyl side, *3 side chain or, on linkers, in order; H or OH if unused. Where a SMILES comes first, the peptide text is derived from it. Side-chain parts run from the residue outwards. [ ]: non-standard residue; d: D form. The star is where a group is joined. X2 = O=C([C@@H]1Cc2c([nH]c3ccccc23)CN1CCN[*:1])[*:2]; X8 = O=C(CN(CCN[*:1])Cc1ccc([N+](=O)[O-])cc1)[*:2]; N(2-Aminoethyl)Gly = O=C(CN(CCN[*:3])[*:1])[*:2]; X7 = O=C(CN(CCN[*:1])CCc1c[nH]c2ccccc12)[*:2]; X4 = O=C([C@@H]1Cc2ccccc2CN1CCN[*:1])[*:2]; X9 = O=C(CN(CCN[*:1])Cc1ccnc2ccccc12)[*:2]; X6 = O=C(CN(CCN[*:1])CCc1ccccc1)[*:2]; X3 = O=C(CN(CCN[*:1])Cc1ccccc1)[*:2]; X1 = O=C(Cc1c[nH]c2ccccc12)*; 3Amb = NCc1cccc(C(=O)O)c1; PhAc = O=C(Cc1ccccc1)*; βAla = NCCC(=O)O
Columns and labels:
T-cell [1] = experiment: Stimulation of INFgamma production in M77.84 T cells at 10 uM by flow cytometry; format: functional, Homo sapiens
Method in brief: (§1)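 Melan-A/MART-1-specific CD8 clones. T2 cells are pulsed 1 h at 37 °C with 10 µM compound and washed. 2 × 10^5 of them are co-cultured with 10^5 clone cells in RPMI-1640/10% FCS with brefeldin A (10 µg/mL) for 6 h at 37 °C. Cells are fixed in 4% PFA, then saponin-permeabilized and stained with PE anti-IFN-γ (5 µg/mL, 30 min). Flow cytometry on 10^4 events gives the % IFN-γ+ cells and the MFI.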

T-cell [2] = experiment: Stimulation of INFgamma production in M199.2.7 T cells at 10 uM by flow cytometry; format: functional, Homo sapiens; method in brief: as §1
T-cell [3] = experiment: Stimulation of INFgamma production in M199.3.2 T cells at 10 uM by flow cytometry; format: functional, Homo sapiens; method in brief: as §1
[4] = Stimulation of INFgamma production in MEL1.37 T cells at 10 uM by flow cytometry; format: functional, Homo sapiens; method in brief: as §1
T-cell [5] = experiment: Stimulation of INFgamma production in CDM41 ELA1 T cells at 10 uM by flow cytometry; format: functional, Homo sapiens; method in brief: as §1
T-cell [6] = experiment: Stimulation of INFgamma production in M17.29 ELA1 T cells at 10 uM by flow cytometry; format: functional, Homo sapiens; method in brief: as §1
Homo sapiens = organism: Homo sapiens; experiment: Binding affinity to HLA-A2 in TAP-deficient HLA-A2+T2 cells assessed as fluorescence intensity relative to ELA
Method in brief: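 T2 cells (TAP-deficient, HLA-A2+) loaded overnight at 37 °C in serum-free RPMI-1640 with 100 µM compound plus human β2-microglobulin (100 ng/mL). Washed, stained with HLA-A2 mAb HB54 or isotype control (30 min, 4 °C), then PE anti-mouse IgG (30 min); flow cytometry. RFI = specific MFI / control MFI. Value reported as […].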

T-cell [7] = experiment: Stimulation of INFgamma production in 10C10 T cells at 10 uM by flow cytometry; format: functional, Homo sapiens; method in brief: as §1
T-cell [8] = experiment: Stimulation of INFgamma production in CDM41 T cells at 10 uM by flow cytometry; format: functional, Homo sapiens; method in brief: as §1
T-cell [9] = experiment: Stimulation of INFgamma production in M17.29 T cells at 10 uM by flow cytometry; format: functional, Homo sapiens; method in brief: as §1
T-cell [10] = experiment: Stimulation of INFgamma production in MEL1.38 T cells at 10 uM by flow cytometry; format: functional, Homo sapiens

SMILES: CC[C@H](C)[C@H](NC(=O)CNC(=O)[C@H](Cc1ccccc1)NC(=O)CNC(=O)[C@H](C)NC(=O)[C@H](CC(C)C)NC(=O)[C@@H](N)CCC(=O)O)C(=O)N[C@@H](CC(C)C)C(=O)N[C@H](C(=O)N[C@H](C(=O)O)C(C)C)[C@@H](C)O
- Activity (T-cell [1]): 32%
- Activity (T-cell [2]): 7%
- Activity (T-cell [3]): 83%
- Activity [4]: 71%
- Activity (T-cell [5]): 58%
- Activity (T-cell [6]): 48%

SMILES: CC(C)C[C@H](NC(=O)CCN)C(=O)N[C@@H](C)C(=O)NCCN(CC(=O)NCc1cccc(C(=O)N[C@@H](CC(C)C)C(=O)N[C@H](C(=O)N[C@H](C(=O)O)C(C)C)[C@@H](C)O)c1)Cc1ccccc1 (H-[βAla]LA[X3][3Amb]LTV-OH)
- Ratio (Homo sapiens): 0.95

SMILES: CC[C@H](C)[C@H](NC(=O)CNC(=O)CN(CCNC(=O)[C@H](C)NC(=O)[C@H](CC(C)C)NC(=O)[C@@H](N)CCC(=O)O)Cc1cccc2ccccc12)C(=O)N[C@@H](CC(C)C)C(=O)N[C@H](C(=O)N[C@H](C(=O)O)C(C)C)[C@@H](C)O
- Ratio (Homo sapiens): 0.7

SMILES: CC[C@H](C)[C@H](NC(=O)CNC(=O)CN(CCNC(=O)[C@H](C)NC(=O)[C@H](CC(C)C)NC(=O)[C@@H](N)CCC(=O)O)Cc1ccc(O)cc1)C(=O)N[C@@H](CC(C)C)C(=O)N[C@H](C(=O)N[C@H](C(=O)O)C(C)C)[C@@H](C)O
- Activity (T-cell [7]): 0%
- Ratio (Homo sapiens): 0.83
- Activity (T-cell [1]): 0%
- Activity (T-cell [2]): 0%
- Activity (T-cell [3]): 0%
- Activity [4]: 0%
- Activity (T-cell [5]): 46%
- Activity (T-cell [6]): 0%

SMILES: CC[C@H](C)[C@H](NCCNC(=O)[C@H](Cc1c[nH]c2ccccc12)NCCNC(=O)[C@H](C)NC(=O)[C@H](CC(C)C)NC(=O)[C@@H](N)CCC(=O)O)C(=O)N[C@@H](CC(C)C)C(=O)N[C@H](C(=O)N[C@H](C(=O)O)C(C)C)[C@@H](C)O
- Ratio (Homo sapiens): 1.61

SMILES: CC[C@H](C)[C@H](NC(=O)CNC(=O)CN(CCNC(=O)[C@H](C)NC(=O)[C@H](CC(C)C)NC(=O)[C@@H](N)CCC(=O)O)Cc1ccc([N+](=O)[O-])cc1)C(=O)N[C@@H](CC(C)C)C(=O)N[C@H](C(=O)N[C@H](C(=O)O)C(C)C)[C@@H](C)O
- Activity (T-cell [7]): 0%
- Ratio (Homo sapiens): 0.85
- Activity (T-cell [1]): 0%
- Activity (T-cell [2]): 0%
- Activity (T-cell [3]): 0%
- Activity [4]: 0%
- Activity (T-cell [5]): 64%
- Activity (T-cell [6]): 0%

SMILES: CC(C)C[C@H](NC(=O)CCN)C(=O)N[C@@H](C)C(=O)NCCN(CC(=O)NCc1cccc(C(=O)N[C@@H](CC(C)C)C(=O)N[C@H](C(=O)N[C@H](C(=O)O)C(C)C)[C@@H](C)O)c1)C(=O)Cc1c[nH]c2ccccc12 (X1-[N(2-Aminoethyl)Gly]([Ala-Leu-βAla])[3Amb]LTV-OH)
- Activity (T-cell [8]): 31%
- Activity (T-cell [9]): 27%
- Activity (T-cell [7]): 0%
- Activity (T-cell [10]): 44%
- Ratio (Homo sapiens): 1.02
- Activity (T-cell [1]): 12%
- Activity (T-cell [2]): 25%
- Activity [4]: 89%

SMILES: CC(C)C[C@H](NC(=O)CCN)C(=O)N[C@@H](C)C(=O)NCCN(CC(=O)NCc1cccc(C(=O)N[C@@H](CC(C)C)C(=O)N[C@H](C(=O)N[C@H](C(=O)O)C(C)C)[C@@H](C)O)c1)Cc1ccc([N+](=O)[O-])cc1 (H-[βAla]LA[X8][3Amb]LTV-OH)
- Ratio (Homo sapiens): 0.86

SMILES: CC[C@H](C)[C@H](NC(=O)CNC(=O)CN(CCNC(=O)[C@H](C)NC(=O)[C@H](CC(C)C)NC(=O)[C@@H](N)CCC(=O)O)Cc1ccccc1)C(=O)N[C@@H](CC(C)C)C(=O)N[C@H](C(=O)N[C@H](C(=O)O)C(C)C)[C@@H](C)O
- Ratio (Homo sapiens): 0.9

SMILES: CC[C@H](C)[C@H](NC(=O)CNC(=O)CN(CCNC(=O)[C@H](C)NC(=O)[C@H](CC(C)C)NC(=O)[C@@H](N)CCC(=O)O)CC1CCCCC1)C(=O)N[C@@H](CC(C)C)C(=O)N[C@H](C(=O)N[C@H](C(=O)O)C(C)C)[C@@H](C)O
- Ratio (Homo sapiens): 0.86

SMILES: CC(C)C[C@H](NC(=O)CCN)C(=O)N[C@@H](C)C(=O)NCCN(CC(=O)NCc1cccc(C(=O)N[C@@H](CC(C)C)C(=O)N[C@H](C(=O)N[C@H](C(=O)O)C(C)C)[C@@H](C)O)c1)C(=O)Cc1ccccc1 (PhAc-[N(2-Aminoethyl)Gly]([Ala-Leu-βAla])[3Amb]LTV-OH)
- Ratio (Homo sapiens): 0.54

SMILES: CC(C)C[C@H](NC(=O)CCN)C(=O)N[C@@H](C)C(=O)NCCN(CC(=O)NCc1cccc(C(=O)N[C@@H](CC(C)C)C(=O)N[C@H](C(=O)N[C@H](C(=O)O)C(C)C)[C@@H](C)O)c1)Cc1ccnc2ccccc12 (H-[βAla]LA[X9][3Amb]LTV-OH)
- Ratio (Homo sapiens): 1.31

SMILES: CC[C@H](C)[C@H](NC(=O)CNC(=O)[C@H](Cc1c[nH]c2ccccc12)NC(=O)CNC(=O)[C@H](C)NC(=O)[C@H](CC(C)C)NC(=O)[C@@H](N)CCC(=O)O)C(=O)N[C@@H](CC(C)C)C(=O)N[C@H](C(=O)N[C@H](C(=O)O)C(C)C)[C@@H](C)O
- Activity (T-cell [7]): 0%
- Activity (T-cell [1]): 90%
- Activity (T-cell [2]): 15%
- Activity (T-cell [3]): 54%
- Activity [4]: 81%
- Activity (T-cell [5]): 47%
- Activity (T-cell [6]): 55%

SMILES: CC[C@H](C)[C@H](NCCNC(=O)[C@H](Cc1ccc(O)cc1)NCCNC(=O)[C@H](C)NC(=O)[C@H](CC(C)C)NC(=O)[C@@H](N)CCC(=O)O)C(=O)N[C@@H](CC(C)C)C(=O)N[C@H](C(=O)N[C@H](C(=O)O)C(C)C)[C@@H](C)O
- Ratio (Homo sapiens): 1.71

SMILES: CC(C)C[C@H](NC(=O)CCN)C(=O)N[C@@H](C)C(=O)NCCN(CCc1ccccc1)CC(=O)NCc1cccc(C(=O)N[C@@H](CC(C)C)C(=O)N[C@H](C(=O)N[C@H](C(=O)O)C(C)C)[C@@H](C)O)c1 (H-[βAla]LA[X6][3Amb]LTV-OH)
- Ratio (Homo sapiens): 0.25

SMILES: CC[C@H](C)[C@H](NC(=O)CNC(=O)CN(CCNC(=O)[C@H](C)NC(=O)[C@H](CC(C)C)NC(=O)CCN)Cc1ccccc1)C(=O)N[C@@H](CC(C)C)C(=O)N[C@H](C(=O)N[C@H](C(=O)O)C(C)C)[C@@H](C)O
- Ratio (Homo sapiens): 0.96

SMILES: CC(C)C[C@H](NC(=O)CCN)C(=O)N[C@@H](C)C(=O)NCCN1Cc2ccccc2C[C@H]1C(=O)NCc1cccc(C(=O)N[C@@H](CC(C)C)C(=O)N[C@H](C(=O)N[C@H](C(=O)O)C(C)C)[C@@H](C)O)c1 (H-[βAla]LA[X4][3Amb]LTV-OH)
- Ratio (Homo sapiens): 0.64

SMILES: CC[C@H](C)[C@H](NC(=O)CNC(=O)[C@H](Cc1ccc(O)cc1)NC(=O)CNC(=O)[C@H](C)NC(=O)[C@H](CC(C)C)NC(=O)[C@@H](N)CCC(=O)O)C(=O)N[C@@H](CC(C)C)C(=O)N[C@H](C(=O)N[C@H](C(=O)O)C(C)C)[C@@H](C)O
- Activity (T-cell [7]): 0%
- Activity (T-cell [1]): 4%
- Activity (T-cell [2]): 0%
- Activity (T-cell [3]): 78%
- Activity [4]: 84%
- Activity (T-cell [5]): 63%
- Activity (T-cell [6]): 32%

SMILES: CC[C@H](C)[C@H](NC(=O)CNC(=O)CN(CCNC(=O)[C@H](C)NC(=O)[C@H](CC(C)C)NC(=O)[C@@H](N)CCC(=O)O)Cc1ccnc2ccccc12)C(=O)N[C@@H](CC(C)C)C(=O)N[C@H](C(=O)N[C@H](C(=O)O)C(C)C)[C@@H](C)O
- Activity (T-cell [7]): 0%
- Ratio (Homo sapiens): 0.79
- Activity (T-cell [1]): 0%
- Activity (T-cell [2]): 0%
- Activity (T-cell [3]): 0%
- Activity [4]: 3%
- Activity (T-cell [5]): 69%
- Activity (T-cell [6]): 0%

SMILES: CC(C)C[C@H](NC(=O)CCN)C(=O)N[C@@H](C)C(=O)NCCN(CCc1c[nH]c2ccccc12)CC(=O)NCc1cccc(C(=O)N[C@@H](CC(C)C)C(=O)N[C@H](C(=O)N[C@H](C(=O)O)C(C)C)[C@@H](C)O)c1 (H-[βAla]LA[X7][3Amb]LTV-OH)
- Ratio (Homo sapiens): 0.86

SMILES: CC(C)C[C@H](NC(=O)CCN)C(=O)N[C@@H](C)C(=O)NCCN1Cc2[nH]c3ccccc3c2C[C@H]1C(=O)NCc1cccc(C(=O)N[C@@H](CC(C)C)C(=O)N[C@H](C(=O)N[C@H](C(=O)O)C(C)C)[C@@H](C)O)c1 (H-[βAla]LA[X2][3Amb]LTV-OH)
- Ratio (Homo sapiens): 0.81
